# Published values gathered from unrelated publications.
# Protocols differ between the studies behind these lines.
# Observed: cell growth or viability
SMILES,cell line,assay,conditions,CC50 [µM]
O=c1[nH]c(=O)c2ncn(C[C@@H](CO)OCP(=O)(O)O)c2[nH]1,HEL,,72 h,> 300
COc1ccc(S(=O)(=O)ON=C2C=C(C)C(=O)C(C)=C2)cc1,HPAC,,,> 30
C[C@H](NC(=O)[C@]1(Cc2ccccc2)CCN1C(=O)OCc1ccccc1)C(=O)NC(C)(C)C,HEL,,72 h,> 100
Cc1nc2ccc(Cl)cn2c1C(=O)N1CCN(Cc2cn(-c3ccc(F)cc3)nn2)CC1,HeLa,resazurin,,> 100
Nc1nc(O)c2ncn(COC(CO)CO)c2n1,HEL,,72 h,63
CCOP(=O)(OCC)[C@@H]1C[C@H](n2cc(Cn3ccc(=O)[nH]c3=O)nn2)ON1C (racemic),HEL,,72 h,> 100
Cc1nc2ccc(Cl)cn2c1C(=O)N1CCN(CCn2cc(C3CC3)nn2)CC1,HeLa,resazurin,,> 100
CCOP(=O)(OCC)[C@@H]1C[C@H](n2cc(Cn3cc(C)c(=O)[nH]c3=O)nn2)ON1C (racemic),HEL,,72 h,> 100
O=c1[nH]c(=O)c2ncn(CCOCP(=O)(O)O)c2[nH]1,HEL,,72 h,111
Cc1ccn2c(C(=O)N3CCN(Cc4cn(-c5ccccc5Cl)nn4)CC3)c(C)nc2c1,HeLa,resazurin,,> 100
CCOP(=O)(OCC)[C@@H]1C[C@@H](n2cc(Cn3cnc4c(N)ncnc43)nn2)ON1C (racemic),HEL,,72 h,> 100
